According to ChEMBL document CHEMBL2346664, “Synthesis, characterization and in vitro anticancer evaluation of novel 1,2,4-triazolin-3-one derivatives” (2013):
Active and inactive are the calls of the source. The calls are words filed in the database; no cut-off is given here.

How the values were obtained:
SK-MEL-2 = assay: Growth inhibition of human SK-MEL-2 cells assessed as growth inhibition at 10 uM after 48 hrs by sulforhodamine B assay; format: functional; conditions: SK-MEL-2, 48 h, read-out: GI
RXF 393 = assay: Growth inhibition of human RXF393 cells assessed as cell growth at 10 '-4 M after 48 hrs by sulforhodamine B assay; format: functional; conditions: RXF 393, 48 h, read-out: Activity
A549 [1] = assay: Growth inhibition of human A549 cells assessed as cell growth at 10 '-8 M after 48 hrs by sulforhodamine B assay; format: functional; conditions: A549, 48 h, read-out: Activity
Method in brief: (§1)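 Percent growth at each of the five concentrations of the 48 h continuous-exposure NCI SRB screen. Drug stocks were in DMSO at 400× the top final concentration and diluted in medium with gentamicin. Growth was calculated as [(Ti-Tz)/(C-Tz)]×100 when Ti ≥ Tz, or [(Ti-Tz)/Tz]×100 when Ti < Tz. Tz plates were fixed at drug addition; untreated wells served as control. Absorbance was read at 515 nm.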

MDA-MB-231 = assay: Growth inhibition of human MDA-MB-231 cells assessed as cell growth at 10 '-6 M after 48 hrs by sulforhodamine B assay; format: functional; conditions: MDA-MB-231, 48 h, read-out: Activity
SNB-75 = assay: Growth inhibition of human SNB75 cells assessed as cell growth at 10 '-5 M after 48 hrs by sulforhodamine B assay; format: functional; conditions: SNB-75, 48 h, read-out: Activity
OVCAR-8 = assay: Growth inhibition of human OVCAR8 cells assessed as cell growth at 10 '-7 M after 48 hrs by sulforhodamine B assay; format: functional; conditions: OVCAR-8, 48 h, read-out: Activity
[2] = Growth inhibition of human Hs 578T cells assessed as cell growth at 10 '-7 M after 48 hrs by sulforhodamine B assay; format: functional; conditions: read-out: Activity
A498 = assay: Growth inhibition of human A498 cells assessed as growth inhibition at 10 uM after 48 hrs by sulforhodamine B assay; format: functional; conditions: A498, 48 h, read-out: GI
Method in brief: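 Percent growth inhibition from the single 10^-5 M NCI-60 screen, reported as 100 minus growth percent. Growth percent was measured after 48 h drug exposure at 37 °C, 5% CO2, using TCA fixation, SRB staining and absorbance at 515 nm, against untreated controls and time-zero plates.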

HOP-92 = assay: Growth inhibition of human HOP92 cells assessed as cell growth at 10 '-6 M after 48 hrs by sulforhodamine B assay; format: functional; conditions: HOP-92, 48 h, read-out: Activity
IGROV-1 = assay: Growth inhibition of human IGROV1 cells assessed as cell growth at 10 '-5 M after 48 hrs by sulforhodamine B assay; format: functional; conditions: IGROV-1, 48 h, read-out: Activity
HL-60(TB) = assay: Growth inhibition of human HL-60(TB) cells assessed as growth inhibition at 10 uM after 48 hrs by sulforhodamine B assay; format: functional, cell-based
Method in brief: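 NCI DTP single high-dose primary screen at 10^-5 M across 60 human tumour lines. Growth percent of treated cells is taken relative to untreated controls: values of 0–100 indicate growth inhibition and values below 0 indicate cytotoxicity. Both growth percent and percentage growth inhibition are reported.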

MOLT-4 = assay: Growth inhibition of human MOLT4 cells assessed as cell growth at 10 '-4 M after 48 hrs by sulforhodamine B assay; format: functional; conditions: MOLT-4, 48 h, read-out: Activity
MDA-MB-468 = assay: Growth inhibition of human MDA-MB-468 cells assessed as growth inhibition at 10 uM after 48 hrs by sulforhodamine B assay; format: functional; conditions: MDA-MB-468, 48 h, read-out: GI
OVCAR-3 = assay: Growth inhibition of human OVCAR3 cells assessed as cell growth at 10 '-8 M after 48 hrs by sulforhodamine B assay; format: functional; conditions: OVCAR-3, 48 h, read-out: Activity
HT-29 = assay: Growth inhibition of human HT-29 cells assessed as cell growth at 10 '-6 M after 48 hrs by sulforhodamine B assay; format: functional; conditions: HT-29, 48 h, read-out: Activity
SK-OV-3 = assay: Growth inhibition of human SKOV3 cells assessed as cell growth at 10 '-7 M after 48 hrs by sulforhodamine B assay; format: functional; conditions: SK-OV-3, 48 h, read-out: Activity
KM12 = assay: Growth inhibition of human KM12 cells assessed as cell growth at 10 '-7 M after 48 hrs by sulforhodamine B assay; format: functional; conditions: KM12, 48 h, read-out: Activity
T47D = assay: Growth inhibition of human T47D cells assessed as cell growth at 10 '-6 M after 48 hrs by sulforhodamine B assay; format: functional; conditions: read-out: Activity
A549 [3] = assay: Growth inhibition of human A549 cells assessed as cell growth at 10 '-4 M after 48 hrs by sulforhodamine B assay; format: functional; conditions: A549, 48 h, read-out: Activity; method in brief: as §1
HOP-62 = assay: Growth inhibition of human HOP62 cells assessed as cell growth at 10 '-6 M after 48 hrs by sulforhodamine B assay; format: functional; conditions: HOP-62, 48 h, read-out: Activity

For Cc1cc(=O)oc2cc(OCCn3c(C)nn(-c4ccc(Cl)cc4)c3=O)ccc12, the inhibition of growth at 10 µM (SK-MEL-2) was 96.5%, the growth at 100 µM (RXF 393) was -21% and the growth at 0.01 µM (A549 [1]) was 97%. The growth at 1 µM (MDA-MB-231) was 66%, the growth at 10 µM (SNB-75) was 5% and the growth at 0.1 µM (OVCAR-8) was 98%. It also gave a growth at 0.1 µM [2] of 83%, an inhibition of growth at 10 µM (A498) of 74.3% and a growth at 1 µM (HOP-92) of 83%. For the same compound, the growth at 10 µM (IGROV-1) was 61%, the “growth inhibition (GI)” value (HL-60(TB)) was “Active” and the growth at 100 µM (MOLT-4) was 17%. The inhibition of growth at 10 µM (MDA-MB-468) was 83.9%, the growth at 0.01 µM (OVCAR-3) was 111% and the growth at 1 µM (HT-29) was 100%. For the same compound, the growth at 0.1 µM (SK-OV-3) was 103%, the growth at 0.1 µM (KM12) was 105% and the growth at 1 µM (T47D) was 89%. The growth at 100 µM (A549 [3]) was 27% and the growth at 1 µM (HOP-62) was 89%.
